Results reported in paper PMC10431048 (CPT: Pharmacometrics & Systems Pharmacology, 2023).
Values joined by “and” are separate entries in the source; they are usually repeats but may differ in a detail not shown here. Equal values may be shown once. “Also recorded” adds a separate entry of the source. Read-outs that look alike come from different tables or passages of the source.

How the values were obtained:
Population PK model = assay type: in vivo, human
Method in brief: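 Plasma from nine trials (healthy, hepatic-impaired, FSGS; K2EDTA; acetonitrile precipitation; deuterated internal standard) was assayed by LC-MS/MS, 2.00–4000 ng/mL, LLOQ 2 ng/mL; samples below LLOQ were excluded. NONMEM FOCE-I fit: two compartments, lag plus first-order absorption, proportional-plus-additive error, nonlinear Frel above 200 mg, instant CL/F induction after first dose. Covariates: forward p<0.01, backward p<0.001. Bootstrap gave standard errors.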

CYP3A = details: ref data on file, cited from earlier work
[1] = mass balance study; ref study 021HVOL16005, data on file; cited from earlier work
[2] = sparsentan 400 titrating to 800 mg/day vs irbesartan, week 36; cited from earlier work
[3] = cited from earlier work
[4] = mild and moderate hepatic impairment; ref study 021IHFX16009, data on file; cited from earlier work
[5] = assay type: in vivo, human; details: for change in steady-state AUC vs base: 800 mg once daily
Method in brief: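 Simulated steady-state exposure (AUC, Cmax, Cmin) at 800 mg/day from the final model for a typical white male FSGS subject: 800-mg tablet, median ALKP and CrCL, no moderate or strong CYP3A4 inhibitor. Continuous covariates were set one at a time to 5th and 95th percentiles, and categorical covariates to alternative categories. Multivariate effects came from post hoc individual estimates stratified by covariate category.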

[6] = log-domain coefficient, vs capsule
[7] = log-domain coefficient, vs white
[8] = ALKP at the 5th and 95th percentile
[9] = CrCL at the 5th and 95th percentile
[10] = covariates other than moderate/strong CYP3A4 inhibitors, steady-state 800 mg

- Vc/F (derived) (Population PK model; 800 mg dose): 69.5 L
- Vp/F (derived) (Population PK model; 800 mg dose): 17.0 L
- CL/F (derived) (Population PK model; 800 mg dose, single dose, reference subject): 5.47 L/h
- Q/F (Population PK model; 400-mg dose, reference subject): 2.03 L/h
- Vp/F (Population PK model; 400-mg dose, reference subject): 12.1 L
- Vc/F (Population PK model; 400-mg dose, reference subject white female, 400-mg capsule): 49.3 L
- effect of co-medications on PK (Population PK model; acid reducer (including proton pump inhibitors), P-gp inhibitor, or mild CYP3A4 inhibitor): No significant effect
- Induction change in CL (Population PK model; additional CL at steady-state (CYP3A auto-induction), 400-mg reference subject): 1.23 L/h
- Ka (Population PK model; capsule (reference)): 0.740 h⁻¹
- half-life (Population PK model; human, plasma, oral, 800 mg): 9.6 h
- Variance Ka (Population PK model; interindividual random effect): 0.474
- Variance Vc (Population PK model; interindividual random effect): 0.234
- Effect on Ka: Crushed tablet (Population PK model; [6]): 0.080
- Effect on Ka: Tablet (Population PK model; [6]): −0.306
- Effect on Vc: Asian (Population PK model; [7]): 0.265
- Effect on Vc: Black or African American (Population PK model; [7]): 0.309
- increase of clearance due to CYP3A auto-induction at steady-state (Population PK model; steady-state vs first dose): 32%
- effect of ALKP on AUC [5, 8]: < 15%
- effect of ALKP on Cmax [5, 8]: < 10%
- impact of CrCL on AUC [5, 9]: < 20%
- impact of CrCL on Cmax [5, 9]: < 10%
- steady-state exposures across race ([5]; FSGS, 800-mg tablet): comparable
- steady-state exposure by age bracket ([5]; FSGS, 800-mg tablet, age 8-17, 18-64, >=65 years): increase
- increase in steady-state Cmax by formulation ([5]; capsule and crushed tablet formulations compared to tablet, 800 mg): less than 10%
- effect of other covariates on AUC [5, 10]: less than 20%
- effect of other covariates on Cmax [5, 10]: less than 20%
- impact of sex and race on steady-state AUC ([5]; female, White, Black, Asian): < 15%
- impact of sex and race on steady-state Cmax ([5]; female, White, Black, Asian): < 15%
- change in steady-state Cmax vs base ([5]; moderate CYP3A4 inhibitor comedication): 16.0%
- change in steady-state AUC vs base ([5]; moderate CYP3A4 inhibitor comedication, FSGS): 31.4% and 31%
- change in steady-state AUC vs base ([5]; strong CYP3A4 inhibitor comedication, FSGS): 191.3% and 191%
SMILES: CCCCC1=NC2(CCCC2)C(=O)N1Cc1ccc(-c2ccccc2S(=O)(=O)Nc2noc(C)c2C)c(COCC)c1 [sparsentan]
- interaction with CYP3A in vitro (CYP3A; in vitro): competitive inhibitor and inducer
- metabolism (CYP3A): primarily metabolized by CYP3A
- urinary excretion [1]: 2.18 % of the radioactive dose
- FPRE response, interim results [2]: significantly greater
- reduction in urinary protein to creatinine ratio (UP/C) ([3]; sparsentan 200, 400, or 800 mg/day vs irbesartan 300 mg/day, 8 weeks): higher reduction
- rates of patients reaching the FSGS partial remission end point (FPRE) ([3]; sparsentan vs irbesartan): higher rates
- effect of hepatic impairment on sparsentan exposure [4]: not having a large effect
- effect of formulation on steady-state AUC ([5]; capsule and crushed tablet compared to tablet): unaffected; also recorded: no overall change
